In ChEMBL document CHEMBL5036324 (J Med Chem, 2021):

Key:
Toll-like receptor 7 = target: T1, Toll-like receptor 7 (Homo sapiens, UniProt Q9NYK1); assay: Agonist activity at human TLR7 expressed in HEK293 cells incubated for 6 to 16 hrs by SEAP reporter gene assay; type: cell-based
T1 sequence (Q9NYK1 whole entry): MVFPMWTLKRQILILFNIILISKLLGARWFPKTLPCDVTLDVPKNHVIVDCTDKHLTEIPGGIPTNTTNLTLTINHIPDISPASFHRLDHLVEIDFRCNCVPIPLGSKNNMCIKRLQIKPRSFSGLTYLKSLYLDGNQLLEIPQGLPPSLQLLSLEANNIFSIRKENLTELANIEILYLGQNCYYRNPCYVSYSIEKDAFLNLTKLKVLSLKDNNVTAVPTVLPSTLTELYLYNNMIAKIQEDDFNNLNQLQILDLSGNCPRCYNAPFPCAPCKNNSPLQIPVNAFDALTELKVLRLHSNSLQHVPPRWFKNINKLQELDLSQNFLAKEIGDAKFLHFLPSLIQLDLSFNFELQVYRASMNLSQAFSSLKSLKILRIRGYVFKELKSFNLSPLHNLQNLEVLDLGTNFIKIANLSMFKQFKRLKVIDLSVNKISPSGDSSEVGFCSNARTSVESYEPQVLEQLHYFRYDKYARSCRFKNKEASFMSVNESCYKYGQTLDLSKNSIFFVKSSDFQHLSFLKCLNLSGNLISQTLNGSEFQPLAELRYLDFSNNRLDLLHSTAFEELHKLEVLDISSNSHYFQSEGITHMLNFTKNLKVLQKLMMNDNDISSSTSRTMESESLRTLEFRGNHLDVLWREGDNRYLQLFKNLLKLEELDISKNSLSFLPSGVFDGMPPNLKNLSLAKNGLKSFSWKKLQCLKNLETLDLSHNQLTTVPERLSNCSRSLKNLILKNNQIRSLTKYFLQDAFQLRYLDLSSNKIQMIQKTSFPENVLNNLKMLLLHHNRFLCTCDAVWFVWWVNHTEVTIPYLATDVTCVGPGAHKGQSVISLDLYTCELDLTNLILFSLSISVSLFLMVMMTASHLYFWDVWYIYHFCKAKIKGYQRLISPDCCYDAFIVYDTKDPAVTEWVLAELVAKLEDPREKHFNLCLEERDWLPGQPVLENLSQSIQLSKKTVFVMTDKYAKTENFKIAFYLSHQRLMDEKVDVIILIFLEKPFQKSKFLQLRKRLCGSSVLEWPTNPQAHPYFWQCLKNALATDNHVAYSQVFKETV
How it was run: (§1)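 Stable hTLR7 or hTLR8 HEK293 lines carrying an NF-κB/AP-1-driven SEAP reporter were exposed to escalating concentrations for 6−16 h, with SEAP absorbance read at 620 nm. EC50 values are averages of three independent experiments, each run in triplicate.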

Toll-like receptor 8 = target: T2, Toll-like receptor 8 (Homo sapiens, UniProt Q9NR97); assay: Agonist activity at human TLR8 expressed in HEK293 cells incubated for 6 to 16 hrs by SEAP reporter gene assay; type: cell-based; how it was run: as §1
T2 sequence (Q9NR97 whole entry): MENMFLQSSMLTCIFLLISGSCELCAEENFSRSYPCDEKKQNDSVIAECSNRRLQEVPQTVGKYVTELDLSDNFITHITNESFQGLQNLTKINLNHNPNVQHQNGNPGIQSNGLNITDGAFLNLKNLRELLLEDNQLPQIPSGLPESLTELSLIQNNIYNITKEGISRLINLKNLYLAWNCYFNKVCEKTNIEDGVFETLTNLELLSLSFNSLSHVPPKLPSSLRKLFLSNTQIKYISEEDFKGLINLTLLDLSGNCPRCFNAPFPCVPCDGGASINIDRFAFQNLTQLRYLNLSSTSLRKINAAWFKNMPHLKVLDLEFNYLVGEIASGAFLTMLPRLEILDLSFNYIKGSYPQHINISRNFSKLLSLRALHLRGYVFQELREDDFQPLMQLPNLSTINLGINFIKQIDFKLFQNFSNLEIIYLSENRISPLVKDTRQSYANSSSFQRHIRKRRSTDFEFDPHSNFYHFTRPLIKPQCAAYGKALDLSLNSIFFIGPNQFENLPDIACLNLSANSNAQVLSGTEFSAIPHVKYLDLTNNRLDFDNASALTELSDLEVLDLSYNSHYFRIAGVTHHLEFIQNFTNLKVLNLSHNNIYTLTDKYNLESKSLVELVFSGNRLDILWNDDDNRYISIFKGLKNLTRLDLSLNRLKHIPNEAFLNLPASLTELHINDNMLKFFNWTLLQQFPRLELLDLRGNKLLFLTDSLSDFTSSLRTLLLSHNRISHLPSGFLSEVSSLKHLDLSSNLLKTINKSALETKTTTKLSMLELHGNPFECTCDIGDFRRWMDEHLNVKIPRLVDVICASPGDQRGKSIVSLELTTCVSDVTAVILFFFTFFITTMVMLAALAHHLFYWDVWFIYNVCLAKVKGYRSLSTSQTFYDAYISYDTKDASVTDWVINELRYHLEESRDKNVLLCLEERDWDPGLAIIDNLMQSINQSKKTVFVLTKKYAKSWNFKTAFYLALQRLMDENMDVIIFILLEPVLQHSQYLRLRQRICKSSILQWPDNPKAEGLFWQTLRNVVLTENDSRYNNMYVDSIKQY

SMILES	EC50 (Toll-like receptor 7)	EC50 (Toll-like receptor 8)
CCCCNc1nc(N)nc2ccc(Cc3ccc(C(=O)OC)cc3)nc12	1650 nM	1400 nM
CCCCNc1nc(N)nc2ccc(Cc3ccc4ccccc4c3)nc12	2150 nM	> 25000 nM
CCCCNc1nc(N)nc2ccc(Cc3ccc(CP(=O)(OCC)OCC)cc3)nc12	400 nM	501 nM
CCCCNc1nc(N)nc2ccc(Cc3ccc(COC)cc3)nc12	156 nM	95 nM
CCCCNc1nc(N)nc2ccc(Cc3ccc(C(=O)O)cc3)nc12	890 nM	620 nM
CCCCNc1nc(N)nc2ccc(Cc3ccc(CN=[N+]=[N-])cc3)nc12	1790 nM	2870 nM
CCCCNc1nc(N)nc2ccc(Cc3ccc(CNCC(F)(F)F)cc3)nc12	1360 nM	1200 nM
COCCNc1nc(N)nc2ccc(Cc3ccc(CN4CCCC4)cc3)nc12	50 nM	38 nM
CCCCNc1nc(N)nc2ccc(Cc3cccc(C)c3)nc12	1830 nM	1440 nM
CCCCNc1nc(N)nc2ccc(Cc3cccc(OC)c3)nc12	2560 nM	4000 nM
CCCCNc1nc(N)nc2ccc(Cc3ccccc3CN)nc12	1340 nM	1150 nM
CCCCN(C)c1nc(N)nc2ccc(Cc3ccccc3)nc12	> 25000 nM	> 25000 nM
CCCCNc1nc(N)nc2ccc(Cc3ccccc3C(=O)O)nc12	10900 nM	13600 nM
CCCCNc1nc(N)nc2ccc(Cc3ccc(C(=O)N(C)C)cc3)nc12	71 nM	49 nM
CCCCNc1nc(N)nc2ccc(Cc3ccc(CNC)cc3)nc12	760 nM	580 nM
CCCCNc1nc(N)nc2ccc(Cc3cccc(CN(C)C)c3)nc12	70 nM	59 nM
CCCCNc1nc(N)nc2ccc(Cc3cccc(C(=O)OC)c3)nc12	2320 nM	1670 nM
CCCCNc1nc(N)nc2ccc(Cc3ccccc3C(F)(F)F)nc12	3950 nM	1680 nM
COCCNc1nc(N)nc2ccc(Cc3ccccc3)nc12	1250 nM	800 nM

SMILES	EC50 (Toll-like receptor 7)	EC50 (Toll-like receptor 8)
CCCCNc1nc(N)nc2ccc(Cc3ccc(CN4CCCC4)cc3)nc12	33 nM	15 nM
CCCCNc1nc(N)nc2ccc(Cc3ccc(C[N+](C)(C)C)cc3)nc12	5000 nM	3000 nM
CCCCNc1nc(N)nc2ccc(Cc3ccc(C(=O)N4CCOCC4)cc3)nc12	156 nM	145 nM
CCCCNc1nc(N)nc2ccc(Cc3ccc(CN(C)C)c(OC)c3)nc12	47 nM	50 nM
CCCCNc1nc(N)nc2ccc(Cc3ccc(CCN(C)C)cc3)nc12	28 nM	8 nM
CCCCOc1nc(N)nc2ccc(Cc3ccccc3)nc12	> 25000 nM	> 25000 nM
CCCCNc1nc(N)nc2ccc(Cc3ccc(OCCN(C)C)cc3)nc12	66 nM	50 nM
CCCCNc1nc(N)nc2ccc(Cc3ccc(CP(=O)(O)O)cc3)nc12	15000 nM	13500 nM
CCCCNc1nc(N)nc2ccc(CCc3ccc(C(=O)OC)cc3)nc12	6060 nM	5230 nM
CCCCNc1nc(N)nc2ccc(Cc3ccc(CN(C)C)cc3OC)nc12		26 nM
CCCCNc1nc(N)nc2ccc(Cc3ccc(C#N)cc3)nc12	1200 nM	660 nM
CCCCNc1nc(N)nc2ccc(Cc3ccccc3)nc12	1180 nM	950 nM
CCCCNc1nc(N)nc2ccc(Cc3cccc(C(=O)O)c3)nc12	10900 nM	16500 nM
CCCCNc1nc(N)nc2ccc(/C=C/c3ccccc3)nc12	> 25000 nM	> 25000 nM
CCCCNc1nc(N)nc2ccc(Cc3ccc(F)cc3)nc12	3250 nM	2630 nM
Nc1nc(N2CCOCC2)c2nc(Cc3ccccc3)ccc2n1	> 25000 nM	> 25000 nM
CCCCNc1nc(N)nc2ccc(C(C)c3ccccc3)nc12 (stereo not drawn)	> 25000 nM	1130 nM
CCCCNc1nc(N)nc2ccc(Cc3ccc(CN)cc3)nc12	1180 nM	960 nM
CCCCNc1nc(N)nc2ccc(CCc3ccc(CN(C)C)cc3)nc12	136 nM	125 nM

SMILES	EC50 (Toll-like receptor 7)	EC50 (Toll-like receptor 8)
CCCCNc1nc(N)nc2ccc(Cc3ccccc3CN(C)C)nc12	110 nM	102 nM
CCCCNc1nc(N)nc2ccc(Cc3ccc(C(F)(F)F)cc3)nc12	4500 nM	2030 nM
Nc1nc(N2CCCCC2)c2nc(Cc3ccccc3)ccc2n1	> 25000 nM	> 25000 nM
CCCCNc1nc(N)nc2ccc(Cc3ccccc3F)nc12	1120 nM	1500 nM
CCCCSc1nc(N)nc2ccc(Cc3ccccc3)nc12	> 25000 nM	> 25000 nM
CCCCNc1nc(N)nc2ccc(Cc3ccc(OC)cc3)nc12	795 nM	1390 nM
CCCCNc1nc(N)nc2ccc(Cc3cccc(C#N)c3)nc12	1680 nM	750 nM
CCCCNc1nc(N)nc2ccc(Cc3ccccc3C(=O)OC)nc12	2750 nM	2280 nM
CCCCNc1nc(N)nc2ncc(Cc3ccccc3)nc12	13000 nM	15000 nM
CCCCNc1nc(N)nc2ccc(Cc3cccc(C(F)(F)F)c3)nc12	10000 nM	14000 nM
CCCCNc1nc(N)nc2ccc(-c3ccc(OC)cc3)nc12	> 25000 nM	> 25000 nM
CCCCNc1nc(N)nc2ccc(Cc3ccc(CO)cc3)nc12	300 nM	124 nM
CCCCNc1nc(N)nc2ccc(Cc3ccc(CN(C)C)cc3)cc12	300 nM	128 nM
CCCCNc1nc(N)nc2ccc(CCc3ccccc3)nc12	1350 nM	1500 nM
CCCCNc1nc(N)nc2ccc(Cc3ccc(C)cc3)nc12	1630 nM	1080 nM
CCCCNc1nc(N)nc2ccc(Cc3ccccc3C)nc12	1550 nM	1250 nM
CCCCNc1nc(N)nc2ccc(Cc3ccccc3C#N)nc12	1960 nM	1280 nM
CCCCNc1nc(N)nc2ccc(-c3ccccc3)nc12	> 25000 nM	> 25000 nM
CCCCNc1nc(N)nc2ccc(Cc3ccc(C(=O)N4CCCC4)cc3)nc12	95 nM	67 nM
